Experimental data taken from ChEMBL document CHEMBL4017491, “Phthalazino[1,2-b]quinazolinones as p53 Activators: Cell Cycle Arrest, Apoptotic Response and Bak-Bcl-xl Complex Reorganization in Bladder Cancer Cells” (J Med Chem, 2017).
The source made the active and inactive calls. No cut-off for these calls is given here.

Experiments:
T-24 [1] = assay: Induction of apoptosis in human T24 cells assessed as increase in bim level up to 10 uM after 24 hrs by Western blot analysis; assay type: functional, cell-based
Outline: (§1)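 T24 cells (3 × 10^5 per well) grown to 85–95% confluence, then exposed 24 h to 0–10 μM. Whole-cell extracts run on SDS-PAGE and blotted to nitrocellulose. Probed with the indicated antibodies and AP-linked anti-rabbit IgG, with ECL detection. Blots stripped and reprobed for β-actin as loading control.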

Mus musculus [2] = assay: Toxicity in BALB/C nude mouse xenografted with human HepG2 cells assessed as effect on food consumption at 6 to 12 mg/kg, ip administered every 2 days for 16 days; assay type: organism-based; details: in vivo
Outline: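 Male BALB/C nude mice with HepG2 flank xenografts, n = 6/group. Given ip 6 or 12 mg/kg every 2 days in 5% DMSO/saline; vehicle and HCPT 6 mg/kg as controls. Clinical signs, food intake and body weight monitored; tumour size and weight measured three times weekly.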

[3] = target: Cellular tumor antigen p53 (Homo sapiens) (UniProt P04637); assay: Induction of phospho-p53 accumulation in mitochondria of human T24 cells up to 10 uM after 24 hrs by Western blot method
Sequence of Cellular tumor antigen p53 (Homo sapiens) (P04637 whole entry, looked up): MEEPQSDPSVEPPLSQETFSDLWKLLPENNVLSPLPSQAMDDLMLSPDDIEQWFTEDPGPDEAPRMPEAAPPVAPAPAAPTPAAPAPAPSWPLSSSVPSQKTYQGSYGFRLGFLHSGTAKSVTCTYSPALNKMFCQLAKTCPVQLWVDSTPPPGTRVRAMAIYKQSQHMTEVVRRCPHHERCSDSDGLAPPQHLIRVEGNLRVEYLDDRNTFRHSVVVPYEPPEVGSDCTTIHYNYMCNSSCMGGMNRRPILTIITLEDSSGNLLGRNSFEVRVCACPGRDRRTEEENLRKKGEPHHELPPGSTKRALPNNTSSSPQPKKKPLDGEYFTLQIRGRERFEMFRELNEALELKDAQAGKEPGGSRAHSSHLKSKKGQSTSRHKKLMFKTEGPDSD

Mus musculus [4] = assay: Toxicity in BALB/C nude mouse xenografted with human HepG2 cells assessed as change in body weight at 6 mg/kg, ip administered every 2 days for 16 days; assay type: organism-based; details: in vivo
Outline: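 HepG2-xenografted male BALB/C nude mice treated ip at 6 mg/kg every 2 days; vehicle was 5% DMSO in saline. Body weight recorded three times weekly and at the end of treatment.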

HepG2 = assay: Antiproliferative activity against human HepG2 cells by MTT assay; assay type: functional, cell-based
Outline: (§2)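 Cell lines cultured in RPMI 1640 with 10% FBS. Viability read by MTT (5 mg/mL, 4 h at 37 °C), with formazan dissolved in DMSO and absorbance taken at 490 nm. Viability (%) = A490 treated / A490 control × 100. IC50 taken from dose-response curves, from three independent experiments each run in triplicate.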

[5] = target: Cellular tumor antigen p53 (Homo sapiens) (UniProt P04637); assay: Activation of p53 in human T24 cells assessed as increase in p21 level up to 10 uM after 24 hrs by Western blot analysis; assay type: cell-based
Outline: (§3)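 T24 cells, 3 × 10^5 per well, grown to 85−95% confluence, then exposed to 0−10 μM for 24 h. Whole-cell extracts in sample buffer run on SDS-polyacrylamide gels and transferred to nitrocellulose. Blots probed with primary antibodies and AP-linked anti-rabbit IgG, detected by ECL. Blots stripped and reprobed for β-actin as loading control.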

T-24 [6] = assay: Antitumor activity against human T24 cells xenografted in BALB/C nude mouse assessed as tumor growth inhibition at 6 mg/kg, ip administered every 2 days for 16 days relative to control; assay type: functional; details: T-24, ip, read-out: TGI
[7] = target: Cellular tumor antigen p53 (Homo sapiens) (UniProt P04637); assay: Activation of p53 in human T24 cells assessed as decrease in MDM2 protein level up to 10 uM after 24 hrs by Western blot analysis; assay type: cell-based; outline: as §3
T-24 [8] = assay: Induction of apoptosis in human T24 cells assessed as increase in bax level up to 10 uM after 24 hrs by Western blot analysis; assay type: functional, cell-based; outline: as §1
T-24 [9] = assay: Effect on cell cycle distribution in human T24 cells assessed as live cells at 10 uM after 1 hr by Annexin V-FITC/propidium iodide staining based FACS analysis (reference value: 98.3%); assay type: functional
[10] = target: Cellular tumor antigen p53 (Homo sapiens) (UniProt P04637); assay: Activation of p53 in human T24 cells assessed as increase in p21 protein expression after 24 hrs by Western blot analysis; assay type: cell-based
T-24 [11] = assay: Antiproliferative activity against human T24 cells by MTT assay; assay type: functional, cell-based; outline: as §2
T-24 [12] = assay: Induction of apoptosis in human T24 cells assessed as live cells at 10 uM by Annexin V-FITC/propidium iodide based flow cytometric analysis (reference value: 89.5%); assay type: functional
T-24 [13] = assay: Effect on cell cycle distribution in human T24 cells assessed as late necrotic cells at 5 uM after 1 hr by Annexin V-FITC/propidium iodide staining based FACS analysis (reference value: 1.71%); assay type: functional
PC-3 = assay: Antiproliferative activity against p53 null human PC3 cells by MTT assay; assay type: functional, cell-based; outline: as §2
J82 [14] = assay: Cell cycle arrest in human J82 cells assessed as accumulation at S phase at 10 uM after 48 hrs by propidium iodide staining based FACS analysis (reference value: 46.79 %); assay type: functional
Outline: (§4)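 Cells treated with 1−10 μM for 48 h, trypsinized, and fixed in 70% ethanol. Stained with 50 μg/mL propidium iodide and phase distribution analyzed by flow cytometry. Mean ± SD from three independent measurements.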

T-24 [15] = assay: Effect on cell cycle distribution in human T24 cells assessed as late apoptotic cells at 1 uM after 1 hr by Annexin V-FITC/propidium iodide staining based FACS analysis relative to control; assay type: functional
J82 [16] = assay: Cell cycle arrest in human J82 cells assessed as accumulation at G2 phase at 1 uM after 48 hrs by propidium iodide staining based FACS analysis (reference value: 10.92 %); assay type: functional; outline: as §4
T-24 [17] = assay: Induction of apoptosis in human T24 cells assessed as early apoptotic cells at 10 uM by Annexin V-FITC/propidium iodide based flow cytometric analysis (reference value: 1.79%); assay type: functional
T-24 [18] = assay: Effect on light absorption in human T24 cells up to 10 uM after 1 hr at 490 nanometer; assay type: functional, cell-based
Outline: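 T24 cells treated at 1−10 μM for 1 h, then absorbance read at 490 nm to check for interference with the MTT read-out.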

HeLa = assay: Antiproliferative activity against human HeLa cells by MTT assay; assay type: functional, cell-based; outline: as §2
J82 [19] = assay: Cell cycle arrest in human J82 cells assessed as accumulation at S phase at 1 uM after 48 hrs by propidium iodide staining based FACS analysis (reference value: 46.79 %); assay type: functional; outline: as §4
T-24 [20] = assay: Induction of apoptosis in human T24 cells assessed as activation of caspase-3 at 1 uM by FITC-DEVD-FMK based flow cytometric analysis (reference value: 2.8%)
T-24 [21] = assay: Effect on cell cycle distribution in human T24 cells assessed as live cells at 5 uM after 1 hr by Annexin V-FITC/propidium iodide staining based FACS analysis (reference value: 98.3%); assay type: functional
NCI-H460 = assay: Antiproliferative activity against human NCI-H460 cells by MTT assay; assay type: functional, cell-based; outline: as §2
T-24 [22] = assay: Induction of apoptosis in human T24 cells assessed as late apoptotic cells at 5 uM by Annexin V-FITC/propidium iodide based flow cytometric analysis (reference value: 0.193%); assay type: functional
T-24 [23] = assay: Effect on cell cycle distribution in human T24 cells assessed as late necrotic cells at 1 uM after 1 hr by Annexin V-FITC/propidium iodide staining based FACS analysis (reference value: 1.71%); assay type: functional
Mus musculus [24] = assay: Effect on p53 expression in BALB/C nude mouse xenografted with human T24 cells at 6 to 12 mg/kg, ip administered every 2 days for 16 days by immunoblot analysis
T-24 [25] = assay: Induction of apoptosis in human T24 cells by Annexin V-FITC/propidium iodide based flow cytometric analysis; assay type: functional, cell-based
T-24 [26] = assay: Induction of apoptosis in human T24 cells assessed as necrotic cells at 5 uM by Annexin V-FITC/propidium iodide based flow cytometric analysis (reference value: 8.53%); assay type: functional

Activity [3]: Active
IC50 (HepG2): 3.8 µM
Activity [5]: Active
Activity [7]: Active
Activity [10]: Dose-dependent effect
IC50 (HeLa): 6.1 µM
IC50 (NCI-H460): 5.03 µM
SMILES: CN(C)CCNc1nn2c(=O)c3cc(Br)ccc3nc2c2ccccc12
Activity (T-24 [1]): Active
Activity (Mus musculus [2]): Non-Toxic
Activity (Mus musculus [4]): Non-Toxic
inhibition in vivo at 6 mg/kg (T-24 [6]): 44.8%
Activity (T-24 [8]): Active
Activity (T-24 [9]): 86.6%
IC50 (T-24 [11]): 3.09 µM
Activity (T-24 [12]): 21.8%
Activity (T-24 [13]): 10.6%
Activity (PC-3): inactive
Activity (J82 [14]): 64.2%
Activity (T-24 [15]): 0%
Activity (J82 [16]): 12%
Activity (T-24 [17]): 29.4%
Activity (T-24 [18]): inactive
Activity (J82 [19]): 39.51%
Activity (T-24 [20]): 7%
Activity (T-24 [21]): 89.4%
Activity (T-24 [22]): 10.2%
Activity (T-24 [23]): 6.54%
Activity (Mus musculus [24]): inactive
Activity (T-24 [25]): Dose-dependent effect
Activity (T-24 [26]): 0.661%
